# Screening results from PubChem BioAssay.
# An excerpt weighted towards active compounds, which were near 2.2% of everything screened.
# PPC-1+TRAIL kill = compounds killing PPC-1 cancer cells with TRAIL present, primary screen, TRAIL potentiator project, ATPLite luminescence, uHTS; PPC-1 cells + TRAIL, ATPLite viability luminescence; cell killing (% activity), % at 4 µM or 5 µM; actives 0.41% (n = 220,000);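 active = cell killing above 50% in the first pass at 4 µM, then a duplicate retest at 5 µM averaging 50% or more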;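 note: plate controls were cells with TRAIL plus DMSO for no effect and medium-only wells lacking cells for full effect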
# Wee1 degr inh = Wee1 degradation inhibitors, primary screen, cell-based, HeLa, Wee1K328M-luciferase, luminescence; HeLa Luc-Wee1K328M stability; 100% = proteasome inhibitor MG132 effect; actives 1.2% (n = 220,000); reporter increase, % at 5 µM; AID 1321, 2008;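 active = activation above the mean of all tested compounds plus 3 SD, set per screening run, cut at about 8.8% in these data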;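 note: cells exposed to compound for 20 h before luminescence read; 0% = DMSO alone and 100% = MG132 at 30 µM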
# C8 TRAIL sens = viability loss with TRAIL in NB7+C8 cells, primary screen, TRAIL sensitizer project, cell-based, ATPlite luminescence. inhibition (viability loss, TRAIL sensitization), % at 10 µM. actives 1% (n = 360,000);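 active = compounds causing at least 50% loss of cell viability in the single-dose screen, relative to plate controls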
# PKD1 kinase inh = inhibitors of human PKD1 kinase, biochemical, fluorescence polarization; Serine/threonine-protein kinase D1 (Homo sapiens), Q15139; actives 0.056% (n = 200,000); PKD1 kinase fluorescence polarization assay; inhibition, % (concentration not given with the values); in the data active = inhibition above about 50%
# Target sequence (Q15139 whole entry, looked up): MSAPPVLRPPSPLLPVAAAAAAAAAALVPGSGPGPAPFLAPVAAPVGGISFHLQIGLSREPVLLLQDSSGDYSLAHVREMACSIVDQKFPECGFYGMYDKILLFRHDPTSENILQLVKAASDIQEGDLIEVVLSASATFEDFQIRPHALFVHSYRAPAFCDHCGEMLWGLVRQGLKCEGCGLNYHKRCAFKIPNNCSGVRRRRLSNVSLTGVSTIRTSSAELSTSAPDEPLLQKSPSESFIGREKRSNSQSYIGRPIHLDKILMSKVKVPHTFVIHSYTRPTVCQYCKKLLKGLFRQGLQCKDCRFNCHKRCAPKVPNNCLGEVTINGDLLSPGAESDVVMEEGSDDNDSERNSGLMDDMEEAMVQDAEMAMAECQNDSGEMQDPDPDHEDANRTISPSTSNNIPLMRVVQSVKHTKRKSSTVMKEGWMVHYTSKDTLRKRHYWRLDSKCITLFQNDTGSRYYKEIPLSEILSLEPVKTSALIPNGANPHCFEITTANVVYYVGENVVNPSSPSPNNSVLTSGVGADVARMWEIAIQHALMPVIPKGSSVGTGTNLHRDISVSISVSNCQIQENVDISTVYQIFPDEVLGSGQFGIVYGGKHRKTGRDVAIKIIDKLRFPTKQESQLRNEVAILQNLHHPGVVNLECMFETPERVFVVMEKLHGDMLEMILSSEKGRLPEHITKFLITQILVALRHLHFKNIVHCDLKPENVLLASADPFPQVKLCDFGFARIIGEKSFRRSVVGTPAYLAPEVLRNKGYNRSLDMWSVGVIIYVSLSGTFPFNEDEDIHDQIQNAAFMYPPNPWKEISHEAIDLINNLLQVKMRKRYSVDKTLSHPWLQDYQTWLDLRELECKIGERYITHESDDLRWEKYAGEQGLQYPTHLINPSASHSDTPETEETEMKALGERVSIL
# FLuc inhib CS = firefly luciferase enzyme inhibitors, primary screen, artefact control for luciferase-based inhibitor screens, biochemical, luminescence, ATPLite; Luciferin 4-monooxygenase (Photinus pyralis), P08659; 10 min; inhibition, % at 10 µM; actives 1.5% (n = 200,000);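 active = inhibition above about 50% when tested at 10 µM, limit read from the data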
# FLuc stim CS = FLuc activators, initial screening, artefact control for FLuc-dependent activation tests, biochemical, ATPlite luminescence | ATPlite luciferase biochemical, 10 min; 0 = ATP-free wells, 1 = DMSO control | activation factor at 10 µM | 200,000 tested, under 10 active | AID 1027, 2008;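 active = luciferase activation factor, scaled between plate controls, of at least 2 with compound at 10 µM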
#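 System: cell-free luciferase reagent; medium: PBS as buffer for the ATP substrate; doses: test compounds dosed from 2 mM stocks in 100% DMSO; incubation: 10 min, room temperature; measured by: luminescence from luciferase reaction; read-out: luciferase activation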
# * marks the source's active call; other numbers are inactive results; . = no result shown; ! = a repeat was not active.
SMILES,PPC-1+TRAIL kill,Wee1 degr inh,C8 TRAIL sens,PKD1 kinase inh,FLuc inhib CS,FLuc stim CS
COc1ccc2nc(C)cc(N/N=C/c3ccccc3)c2c1,.,.,52.8*,.,.,.
CCN1C(=O)[C@H]2[C@H]3CN=C(SCC4CC4)N3[C@@](CC)(C(=O)OC)[C@H]2C1=O,.,.,12.7,.,.,.
Cc1ccc2nsnc2c1NS(=O)(=O)c1c(C)ccc2nsnc12,-11.0,1.3,-5.1,5.1,-3.7,1
O=C(Nc1ccc([N+](=O)[O-])cn1)c1cccnc1,.,.,-3.6,.,.,.
O=C(Nc1ncnc2c1C(c1ccccc1)c1c(ccc3ccccc13)O2)c1ccccc1 (configuration not stated),.,.,58.9*,.,.,.
O=C(c1cccc(C(=O)N(c2ccccn2)C2CCCCC2)c1)N(c1ccccn1)C1CCCCC1,16.5,4.9,3.5,-3.1,0.8,1
C[C@@H]1CN([C@@H](C)CO)C(=O)CCCn2nncc2CO[C@H]1CN(C)C,.,.,0.9,.,.,.
Cc1cc(C)c(NC(=O)CN2C(=O)NC(CCc3ccccc3)C2=O)c(C)c1 (configuration not stated),-7.7,10.5*,14.9,-0.2,-5.9,1.1
COc1ccc2[nH]c3c(c2c1)CCN1C(=O)C(CC(=O)NCCCn2ccnc2)C[C@H](C(=O)N2CCCCC2)[C@@]31CCc1ccccc1 (some centres not stated),.,.,-3.7,.,.,.
Nc1ccc2c(c1)C(=O)C(=O)c1ccccc1-2,32.7,-1.7,96.9*,3.7,5.8,0.9
O=C(NCc1n[nH]c(=S)n1-c1ccc(Cl)c(Cl)c1)c1ccc(S(=O)(=O)N2CCCCC2)cc1,.,.,0.4,.,.,.
COC(=O)CNC(=O)CCc1nnc(C2(c3ccc(Cl)cc3)CCC2)o1,-6.1,-0.3,12.9,-4.9,-4.6,1
Cc1nc2c(-c3ccccc3)c(C)nn2c(N)c1-c1ccccc1,18.6,-1.3,43.8,1.9,67.9*,0.3
Cc1cc(NC(=O)C(C)C)ncc1NC(=O)Cc1ccccc1,4.4,10.3*,14.0,2.0,-2.8,1
CCC(=O)c1cn(CC(=O)Nc2ccc(F)cc2)c2ccccc12,.,.,19.9,.,.,.
CC(=O)OC1CCC(OC(C)=O)c2c1n([O-])c(C)c(C)[n+]2=O (configuration not stated),7.4,10.5*,8.1,-11.8,-4.4,1
Cc1ccc(Cc2nc(-c3cccnc3)no2)cc1,27.0,2.8,-11.5,-12.2,-2.7,1
Cc1nn(C)c(C)c1/C=C/C(=O)c1cccs1,.,-0.4,22.0,-2.3,.,.
Cc1ccc(S(=O)(=O)NC(=O)C2(C)CCN2C(=O)Cc2cc(F)ccc2F)nc1 (configuration not stated),.,.,-5.4,.,.,.
O=C1C(=Cc2ccc(Cl)cc2)CCc2ccccc21,.,.,81*,.,.,.
N#C/C(=C\c1ccccc1)C(=O)N(c1ccccn1)C1CCCCC1,59.1*,0.7,-13.1,1.1,-3.6,1
COc1ccc(/C=C/C(=O)c2ccoc2)cc1,10.1,12.7*,-1.3,-4.0,44.9,0.6
COC(=O)c1ccc(CO/N=C/c2ccc(OC)cc2)o1,-16.5,7.9,1.1,-3.1,-1.7,1
O=C(CSc1nc2[nH]ncc2c(=O)n1-c1ccccc1Cl)N1CCCC1,-7.1,2.6,-3.1,-1.6,-2.0,1
Cc1cccc(-n2c(CNC(=O)c3ccc(S(=O)(=O)N4CCCCC4)cc3)n[nH]c2=S)c1,.,.,-2.7,.,.,.
SMILES,PPC-1+TRAIL kill,Wee1 degr inh,C8 TRAIL sens,PKD1 kinase inh,FLuc inhib CS,FLuc stim CS
O=C(CCCC(=O)OCC(=O)c1ccc(Cl)cc1)NC1CCCCC1,.,.,-2.8,.,.,.
Cc1noc(C)c1NC(=O)Nc1cccc2c1O[C@H](CN(C)S(=O)(=O)c1cccs1)[C@@H](C)CN([C@H](C)CO)C2=O,.,.,-2.5,.,.,.
Cc1ccc(-c2cc(C(=O)N3CCN(c4ccccc4O)CC3)c3ccccc3n2)cc1,.,.,47.9,.,.,.
CC1CCCCN1S(=O)(=O)c1ccc(C(=O)N(CCCN(C)C)c2nc3ccc(Br)cc3s2)cc1 (configuration not stated),.,.,55.2*,.,.,.
CN(Cc1cnc2nc(N)nc(N)c2n1)c1ccc(C(=O)N[C@@H](CCC(=O)O)C(=O)O)cc1,.,.,84.6*!,.,.,.
CCC(=O)Nc1cccc(-c2nc3ccc(C)cc3o2)c1,.,.,16.5,.,.,.
COc1ccc(/C=N/c2c(-c3ccco3)nc3ccccn23)cc1OC,18.0,9.0*,6.1,4.5,79.6*,0.2
COc1cc(NC(=O)Cn2cnc3c(OCc4ccccc4)ncnc32)cc(OC)c1OC,.,.,0.3,.,.,.
O=[N+]([O-])c1ccc(N=Nc2ccc(O)c3ccccc23)cc1,.,.,62.6*,.,.,.
Oc1ccc(N=Nc2ccc3c(c2)OCCO3)c2cccnc12,23.9,-0.4,29.6,-0.1,27.9,0.7
Cc1ccccc1NC(=O)c1onc2c1CCCC2,15.8,0.8,22.6,-4.3,62.8*,0.4
Cc1cccc(N2CCN(C(=O)c3c(Cl)cnn3C)CC2)c1C,.,.,-9.1,.,.,.
CCOc1ccccc1-c1cc(C(=O)N/N=C/c2cccnc2)c2ccccc2n1,.,.,11.2,.,.,.
O=C(NCc1ccc2c(c1)OCO2)C1CCCN1S(=O)(=O)c1ccc(Cl)cc1 (configuration not stated),13.0,-1.1,0.2,-7.2,-4.0,1
Cc1cc(N/N=C/c2ccc(O)cc2O)nc(-c2ccccc2O)n1,34.0,-2.2,77.4*,-2.4,64.5*,0.4
Cc1nc2ccc(NC(=O)c3cccs3)cc2s1,.,.,-11.9,.,.,.
CC(C)NC(=S)N/N=C/c1ccc2c(c1)OCCO2,11.3,4.5,30.2,-2.9,75.5*,0.2
O=S(=O)(NCCN1CCOCC1)c1ccc(Cl)c(Cl)c1,.,.,6.8,.,.,.
C/C(=N\Nc1nc2ccccc2s1)c1cccs1,43.1,2.8,66.9*,-1.7,60.9*,0.4
Cn1cc(S(=O)(=O)CC(=O)N2CCCc3ccccc32)c2ccccc21,36.7,1.9,65.1*,3.1,-8.0,1.1
O=C(/C=C/c1cccs1)c1ccc(Br)cc1,4.3,4.1,10.9,-9.0,60.7*,0.4
CCOC(=O)N1CCN(C(=O)CSc2nnc(-c3ccc(C(C)(C)C)cc3)o2)CC1,23.0,-1.4,40.2,7.3,53.1*,0.5
C#CCOCCOCCOCCNc1nc(N2CCN(C(=O)CCCCCCCCCCNC(=O)[C@H](CCCCN)n3cc(C[C@@H](C)CC)nn3)CC2)nc(N2CCN(C(=O)CCCCCCCCCCNC(=O)[C@@H]([C@H](C)O)n3cc(C)nn3)CC2)n1,.,.,96.0*,.,.,.
CC12CCC(c3c(CO)nn(-c4ccccc4)c31)C2(C)C (configuration not stated),-7.9,10.3*,-6.3,-2.9,-0.5,1
